Columns and labels:
[1] = Antiangiogenic index, ratio of LC100 for 24 to 72 hrs post fertilized zebra fish embryo harboring fli1:EGFP to MEC for antiangiogenic activity in 24 to 72 hrs post fertilized zebra fish embryo harboring fli1:EGFP; assay type: toxicity, organism-based, Danio rerio; conditions: fli1:EGFP transgenic, zebrafish, in vivo
Outline: (§1)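 Dechorionated Tg(fli1:EGFP) embryos at 24 hpf, 20 per group, were kept in 1 mL embryo water with compound at 28.5 °C for a further 48 h. Compound was tested at 1, 5, 10, 25, 50, 75, 100, 150 and 200 μM. At 72 hpf, embryos anaesthetised with 0.016% tricaine had their ISVs imaged by fluorescence microscopy, with SU5416 as positive control. Definitions used: LOEC is anti-angiogenic effect in most larvae; LOTC is lowest toxic concentration; LC100 is total embryo lethality. TI = LOTC/LOEC; AI = LC100/LOEC.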

[2] = Toxicity index, ratio of MTC for 24 to 72 hrs post fertilized zebra fish embryo harboring fli1:EGFP to MEC for antiangiogenic activity in 24 to 72 hrs post fertilized zebra fish embryo harboring fli1:EGFP; assay type: organism-based, Danio rerio; conditions: fli1:EGFP transgenic, zebrafish, in vivo; outline: as §1
Danio rerio [3] = species on record: Danio rerio; assay: Toxicity in 24 to 72 hrs post fertilized zebra fish embryo harboring fli1:EGFP; assay type: organism-based; conditions: zebrafish, in vivo; outline: as §1
Danio rerio [4] = species on record: Danio rerio; assay: Antiangiogenic activity in 24 to 72 hrs post fertilized zebra fish embryo harboring fli1:EGFP after 48 hrs by fluorescence microscopic analysis; assay type: functional
Outline: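 Tg(fli1:EGFP) zebrafish: 20 dechorionated 24 hpf embryos per group in 1 mL embryo water with compound (1, 5, 10, 25, 50, 75, 100, 150, 200 μM), 28.5 °C for 48 h. Embryos anaesthetised in 0.016% tricaine; ISVs imaged by fluorescence microscopy at 72 hpf and scored for vessel defects and overall morphology. SU5416 positive control.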

A549 [5] = assay: Induction of apoptosis in human A549 cells assessed as early apoptotic cells at 2.5 uM after 48 hrs by Annexin-V-FITC/propidium iodide staining based flow cytometry (reference value: 15.2%); assay type: functional
Outline: (§2)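 A549 cells were plated at 2 × 10⁵ per well and held at 37 °C, 5% CO₂ for 24 h before compound was added. After treatment, cells were stained with annexin V-FITC plus propidium iodide for 30 min at 25 °C. Quadrants were read by flow cytometry: Q3 early apoptotic, Q2 late apoptotic.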

A549 [6] = assay: Induction of apoptosis in human A549 cells assessed as live cells at 2.5 uM after 48 hrs by Annexin-V-FITC/propidium iodide staining based flow cytometry (reference value: 75.2%); assay type: functional; outline: as §2
A549 [7] = assay: Induction of apoptosis in human A549 cells assessed as necrotic cells at 2.5 uM after 48 hrs by Annexin-V-FITC/propidium iodide staining based flow cytometry (reference value: 5.45%); assay type: functional; outline: as §2
A549 [8] = assay: Induction of apoptosis in human A549 cells assessed as late apoptotic cells at 2.5 uM after 48 hrs by Annexin-V-FITC/propidium iodide staining based flow cytometry (reference value: 4.05%); assay type: functional; outline: as §2

O=c1cc(-c2ccccc2)oc2cc(O)c(OCC(O)CO)c(O)c12 (configuration not stated)
selectivity ratio [1]: 2 | selectivity ratio [2]: 1 | LC100 (Danio rerio [3]): 100 µM | MTC (Danio rerio [3]): 50 µM | MEC (Danio rerio [4]): 50 µM

CN1CCN(C(=O)COc2c(O)cc3oc(-c4ccccc4)cc(=O)c3c2O)CC1
selectivity ratio [1]: 5 | selectivity ratio [2]: 1.5 | LC100 (Danio rerio [3]): 50 µM | MTC (Danio rerio [3]): 15 µM | MEC (Danio rerio [4]): 10 µM

O=C(COc1c(OCc2ccccc2)cc2oc(-c3ccccc3)cc(=O)c2c1O)N1CCOCC1
selectivity ratio [1]: 2 | selectivity ratio [2]: 1 | LC100 (Danio rerio [3]): 100 µM | MTC (Danio rerio [3]): 50 µM | MEC (Danio rerio [4]): 50 µM

O=C(COc1c(O)cc2oc(-c3ccccc3)cc(=O)c2c1O)N1CCN(CCO)CC1
selectivity ratio [1]: > 2 | selectivity ratio [2]: 1 | LC100 (Danio rerio [3]): > 200 µM | MTC (Danio rerio [3]): 100 µM | MEC (Danio rerio [4]): 100 µM

O=c1cc(-c2ccccc2)oc2cc(O)c(OCCCCCCO)c(O)c12
selectivity ratio [1]: 4 | selectivity ratio [2]: 1 | LC100 (Danio rerio [3]): 10 µM | MTC (Danio rerio [3]): 2.5 µM | MEC (Danio rerio [4]): 2.5 µM

O=C(COc1c(OCc2ccccc2)cc2oc(-c3ccccc3)cc(=O)c2c1O)N(CCO)CCO
selectivity ratio [1]: 2 | selectivity ratio [2]: 1 | LC100 (Danio rerio [3]): 200 µM | MTC (Danio rerio [3]): 100 µM | MEC (Danio rerio [4]): 100 µM

O=C(O)c1cc(O)c(O)c(O)c1 [GALLIC ACID]
Activity (A549 [5]): 32.6% | Activity (A549 [6]): 39.5% | Activity (A549 [7]): 6.7% | Activity (A549 [8]): 20.2%

Cc1cc(C)c(/C=C2\C(=O)Nc3ccccc32)[nH]1 [SEMAXANIB]
selectivity ratio [1]: 5 | selectivity ratio [2]: 1.5 | LC100 (Danio rerio [3]): 5 µM | MTC (Danio rerio [3]): 1.5 µM | MEC (Danio rerio [4]): 1 µM

O=C(COc1c(OCc2ccccc2)cc2oc(-c3ccccc3)cc(=O)c2c1O)N1CCN(c2ncccn2)CC1
selectivity ratio [1]: 1.3 | selectivity ratio [2]: 1 | LC100 (Danio rerio [3]): 100 µM | MTC (Danio rerio [3]): 75 µM | MEC (Danio rerio [4]): 75 µM

O=C(COc1c(O)cc2oc(-c3ccccc3)cc(=O)c2c1O)N1CCNCC1
selectivity ratio [1]: 5 | selectivity ratio [2]: 1.5 | LC100 (Danio rerio [3]): 50 µM | MTC (Danio rerio [3]): 15 µM | MEC (Danio rerio [4]): 10 µM

O=C(COc1c(OCc2ccccc2)cc2oc(-c3ccccc3)cc(=O)c2c1O)NCCO
selectivity ratio [1]: 2 | selectivity ratio [2]: 1 | LC100 (Danio rerio [3]): 200 µM | MTC (Danio rerio [3]): 100 µM | MEC (Danio rerio [4]): 100 µM

CCN(CC)C(=O)COc1c(O)cc2oc(-c3ccccc3)cc(=O)c2c1O
selectivity ratio [1]: 1 | selectivity ratio [2]: 1 | LC100 (Danio rerio [3]): 200 µM | MTC (Danio rerio [3]): 200 µM | MEC (Danio rerio [4]): 200 µM

O=C(COc1c(OCc2ccccc2)cc2oc(-c3ccccc3)cc(=O)c2c1O)N1CCC(O)CC1
selectivity ratio [1]: 4 | selectivity ratio [2]: 1 | LC100 (Danio rerio [3]): 100 µM | MTC (Danio rerio [3]): 25 µM | MEC (Danio rerio [4]): 25 µM

O=c1cc(-c2ccccc2)oc2cc(O)c(OCCCCO)c(O)c12
selectivity ratio [1]: 6 | selectivity ratio [2]: 2 | LC100 (Danio rerio [3]): 30 µM | MTC (Danio rerio [3]): 10 µM | MEC (Danio rerio [4]): 5 µM

O=C(COc1c(O)cc2oc(-c3ccccc3)cc(=O)c2c1O)NCCO
selectivity ratio [1]: 1 | selectivity ratio [2]: 1 | LC100 (Danio rerio [3]): 200 µM | MTC (Danio rerio [3]): 200 µM | MEC (Danio rerio [4]): 200 µM

CN1CCN(C(=O)COc2c(OCc3ccccc3)cc3oc(-c4ccccc4)cc(=O)c3c2O)CC1
selectivity ratio [1]: 5 | selectivity ratio [2]: 1 | LC100 (Danio rerio [3]): 50 µM | MTC (Danio rerio [3]): 10 µM | MEC (Danio rerio [4]): 10 µM

CCN1CCN(C(=O)COc2c(OCc3ccccc3)cc3oc(-c4ccccc4)cc(=O)c3c2O)CC1
LC100 (Danio rerio [3]): Nd(Insoluble) | MTC (Danio rerio [3]): Nd(Insoluble)

O=C(COc1c(OCc2ccccc2)cc2oc(-c3ccccc3)cc(=O)c2c1O)N1CCN(CCO)CC1
selectivity ratio [1]: 1 | selectivity ratio [2]: 1 | LC100 (Danio rerio [3]): 200 µM | MTC (Danio rerio [3]): 200 µM | MEC (Danio rerio [4]): 200 µM

O=c1cc(-c2ccccc2)oc2cc(O)c(OCCCO)c(O)c12
selectivity ratio [1]: 6 | selectivity ratio [2]: 1 | LC100 (Danio rerio [3]): 15 µM | MTC (Danio rerio [3]): 2.5 µM | MEC (Danio rerio [4]): 2.5 µM

O=c1cc(-c2ccccc2)oc2cc(O)c(OCCCCCNCCO)c(O)c12
selectivity ratio [1]: 4 | selectivity ratio [2]: 2 | LC100 (Danio rerio [3]): 100 µM | MTC (Danio rerio [3]): 50 µM | MEC (Danio rerio [4]): 25 µM

O=c1cc(-c2ccccc2)oc2cc(OCCCO)c(O)c(O)c12
selectivity ratio [1]: > 2 | selectivity ratio [2]: 1 | LC100 (Danio rerio [3]): > 200 µM | MTC (Danio rerio [3]): 100 µM | MEC (Danio rerio [4]): 100 µM

O=c1cc(-c2ccccc2)oc2cc(O)c(OCCCCCO)c(O)c12
selectivity ratio [1]: 5 | selectivity ratio [2]: 1 | LC100 (Danio rerio [3]): 5 µM | MTC (Danio rerio [3]): 1 µM | MEC (Danio rerio [4]): 1 µM

O=c1cc(-c2ccccc2)oc2cc(O)c(O)c(O)c12 [BAICALEIN]
selectivity ratio [1]: 2 | selectivity ratio [2]: 1 | LC100 (Danio rerio [3]): 1 µM | MTC (Danio rerio [3]): 0.5 µM | MEC (Danio rerio [4]): 0.5 µM

CN(C)CCNC(=O)COc1c(O)cc2oc(-c3ccccc3)cc(=O)c2c1O
selectivity ratio [1]: > 2 | selectivity ratio [2]: 1 | LC100 (Danio rerio [3]): > 200 µM | MTC (Danio rerio [3]): 100 µM | MEC (Danio rerio [4]): 100 µM

O=C(COc1c(O)cc2oc(-c3ccccc3)cc(=O)c2c1O)N(CCO)CCO
LC100 (Danio rerio [3]): > 200 µM | MTC (Danio rerio [3]): > 200 µM | MEC (Danio rerio [4]): >200 µM

CC(C)=CCOc1cc2oc(-c3ccccc3)cc(=O)c2c(O)c1O
selectivity ratio [1]: 2 | selectivity ratio [2]: 1 | LC100 (Danio rerio [3]): 100 µM | MTC (Danio rerio [3]): 50 µM | MEC (Danio rerio [4]): 50 µM

COc1c(OCCCN(C)CCO)c(O)cc2oc(-c3ccccc3)cc(=O)c12
selectivity ratio [1]: > 2 | selectivity ratio [2]: 1 | LC100 (Danio rerio [3]): > 200 µM | MTC (Danio rerio [3]): 100 µM | MEC (Danio rerio [4]): 100 µM

O=C(O)COc1c(O)cc2oc(-c3ccccc3)cc(=O)c2c1O
LC100 (Danio rerio [3]): 50 µM | MTC (Danio rerio [3]): > 50 µM | MEC (Danio rerio [4]): >50 µM

O=C(O)CCC(=O)OCCOc1c(O)cc2oc(-c3ccccc3)cc(=O)c2c1O
selectivity ratio [1]: 1.5 | selectivity ratio [2]: > 1.5 | LC100 (Danio rerio [3]): 75 µM | MTC (Danio rerio [3]): > 75 µM | MEC (Danio rerio [4]): 50 µM

O=c1cc(-c2ccccc2)oc2cc(O)c(OCCO)c(O)c12
selectivity ratio [1]: 10 | selectivity ratio [2]: 2 | LC100 (Danio rerio [3]): 50 µM | MTC (Danio rerio [3]): 10 µM | MEC (Danio rerio [4]): 5 µM

O=C(COc1c(O)cc2oc(-c3ccccc3)cc(=O)c2c1O)N1CCC(O)CC1
selectivity ratio [1]: 2 | selectivity ratio [2]: 1 | LC100 (Danio rerio [3]): 100 µM | MTC (Danio rerio [3]): 50 µM | MEC (Danio rerio [4]): 50 µM

O=C(COc1c(OCc2ccccc2)cc2oc(-c3ccccc3)cc(=O)c2c1O)N1CCCC1
selectivity ratio [1]: > 2 | selectivity ratio [2]: 1 | LC100 (Danio rerio [3]): > 200 µM | MTC (Danio rerio [3]): 100 µM | MEC (Danio rerio [4]): 100 µM

Source: ChEMBL document CHEMBL4229525, “Anti-angiogenic and anticancer effects of baicalein derivatives based on transgenic zebrafish model” (Bioorg Med Chem, 2018)
